Screening results from PubChem BioAssay.
Compounds with a hit are over-represented: about 2.9% of the library has one in this group of screens.
OX1R antag-1 – blocks the human orexin 1 receptor | O43613 | OX1R-expressing cells, FRET antagonist read-out | inhibition, % at 6.6 µM | 1.8% of 330,000 active | AID 485270; in the data active means inhibition mostly above about 38%, no sharp cut-off; inactive means mostly below about 40%;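 further: 0% = agonist challenge alone and 100% = reference antagonist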
Target sequence (O43613 whole entry, looked up): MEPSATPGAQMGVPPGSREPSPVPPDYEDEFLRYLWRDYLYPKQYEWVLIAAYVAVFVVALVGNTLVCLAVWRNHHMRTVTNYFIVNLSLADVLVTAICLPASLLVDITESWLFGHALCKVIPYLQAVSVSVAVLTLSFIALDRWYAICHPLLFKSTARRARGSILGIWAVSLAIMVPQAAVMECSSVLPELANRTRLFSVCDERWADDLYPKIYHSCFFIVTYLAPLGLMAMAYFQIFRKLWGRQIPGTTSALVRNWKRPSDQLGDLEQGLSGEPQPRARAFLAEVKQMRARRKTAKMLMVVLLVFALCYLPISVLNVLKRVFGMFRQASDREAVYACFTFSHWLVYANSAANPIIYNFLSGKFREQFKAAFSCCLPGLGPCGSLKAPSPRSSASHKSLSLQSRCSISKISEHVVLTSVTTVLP
CHO-K1 Ca antag – nonselective inhibitor or artifact in parental CHO-K1 cells | AID 602250 | ATP-induced calcium, Fluo-8 fluorescence | inhibition, % at 3 µM | 0.6% of 360,000 active;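 active means inhibition above a per-plate cutoff, the plate's mean sample inhibition plus 3 SD, cut at about 24% in these data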;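 further: 0% = DMSO plus EC80 ATP and 100% = DMSO alone without ATP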
CHO parental Ca – counter-screen: ATP calcium response change in parental CHO cells; AID 463079; 0.63% of 330,000 active; parental CHO-K1, ATP-induced calcium, Fluo-8 fluorescence; inhibition, % at 5.6 µM;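 active means inhibition above that plate's mean sample inhibition plus 3 SD, cut at about 26% in these data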;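 further: 0% = ATP-challenged DMSO wells and 100% = DMSO wells without ATP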
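Material – parental CHO cells · Reagent – ATP stimulus · Compound – single nominal dose of 5.6 µM per compound · Detection – Fluo-8 fluorescence · Read-out basis – percent inhibition of calcium signal · Controls – ATP-challenged DMSO wells low, unchallenged DMSO wells high · Repeats – no replicates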
CHO-K1 Ca PAM – counter-screen for M1 PAMs: effect in parental CHO-K1 cells. activation, % at 3 µM. 0.02% of 360,000 active. AID 602247. ATP EC20, Fluo-8 calcium fluorescence; 0% at ATP EC20, 100% at ATP max;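 active means activation above the run cutoff, the mean activation of all test compounds plus 3 SD, cut at about 40% in these data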;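 further: peak over basal fluorescence ratio in a 140 s read after ATP addition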
OX1R antag-2 – antagonists of human orexin 1 receptor; CHO/OX1R cells, Fluo-8 calcium fluorescence, orexin A; O43613; inhibition, % at 5 µM; 0.43% of 330,000 active;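 active means inhibition above its plate's threshold, mean inhibition of all tested compounds on the plate plus 3 SD, cut at about 37% in these data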;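 further: 0% = orexin A challenge wells and 100% = SB-334867-A antagonist wells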
CHO-K1 Ca ag – counter-screen for M1 agonists: effect in parental CHO-K1 cells; Fluo-8 calcium fluorescence; scaled to maximal ATP response, vehicle zero; activation, % at 3 µM; 0.48% of 360,000 active; AID 602248; in the data active means activation above about 15%;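 further: untransfected CHO-K1 host cells lacking M1 receptor as counterscreen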
OX1R Fluo8 conf – confirmation of human orexin 1 receptor antagonists; shares compounds with OX1R antag-2; CHO/OX1R cells, orexin A calcium Fluo-8 fluorescence; inhibition, % at 5 µM; 38% of 1,100 active; AID 492963; in the data active means inhibition above about 29%;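 further: 0% = agonist challenge alone and 100% = reference antagonist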
CHO Ca triplic – counter-screen: parental CHO calcium response change, triplicate. shares compounds with OX1R antag-2. inhibition, % at 5.6 µM. parental CHO-K1, ATP-induced calcium, Fluo-8 fluorescence. 9.3% of 1,100 active;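 active means inhibition above a per-plate limit, the mean inhibition of that plate's test compounds plus 3 SD, cut at about 25% in these data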;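 further: 0% = ATP challenge with DMSO and 100% = DMSO without ATP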
* hit, by the source's call.

For c1csc(CN2CCNCC2)c1 the results were OX1R antag-1 11, CHO-K1 Ca antag -8, CHO parental Ca 1, CHO-K1 Ca PAM -2, OX1R antag-2 -6 and CHO-K1 Ca ag 1.
O=C(O)CC1OCC=C2CN3CCC45c6ccccc6NC4C1C2CC35 (centres undefined) was read as OX1R antag-1 6, CHO-K1 Ca antag -7, CHO parental Ca -18, CHO-K1 Ca PAM -1, OX1R antag-2 -5 and CHO-K1 Ca ag 1.
O=c1[nH]c(=S)n(CCC2=CCCCC2)c(O)c1C=NCCCn1ccnc1 was read as OX1R antag-1 5, CHO-K1 Ca antag 25*, CHO parental Ca -29, CHO-K1 Ca PAM -6, OX1R antag-2 -34 and CHO-K1 Ca ag 0.
O=c1c2ccccc2nc(CNCc2ccco2)n1-c1ccc(F)cc1 was read as OX1R antag-1 20, CHO-K1 Ca antag -7, CHO parental Ca -2, CHO-K1 Ca PAM 20, OX1R antag-2 -27 and CHO-K1 Ca ag 1.
Screening O=[N+]([O-])c1ccc(Cl)c([N+](=O)[O-])c1 returned OX1R antag-1 48*, CHO-K1 Ca antag -5, CHO parental Ca 0, CHO-K1 Ca PAM -6, OX1R antag-2 12 and CHO-K1 Ca ag 0.
Screening CC1(C)CSC(=NCc2ccccc2)N1 returned OX1R antag-1 8, CHO-K1 Ca antag 20, CHO parental Ca 20, CHO-K1 Ca PAM -14, OX1R antag-2 29, CHO-K1 Ca ag 26*, OX1R Fluo8 conf 63* and CHO Ca triplic 35*.
Screening COC(=O)C1=C(c2ccc(F)cc2OCc2ccccc2)C[C@@H]2CC[C@H]1N2C(=O)NCc1ccc(C)cc1 returned OX1R antag-1 22, CHO-K1 Ca antag -2, CHO parental Ca -3, CHO-K1 Ca PAM 12, OX1R antag-2 56*, CHO-K1 Ca ag -1, OX1R Fluo8 conf -3 and CHO Ca triplic -15.
Screening CN1CCN(c2ccc([N+](=O)[O-])c(Sc3nncn3C)c2)CC1 returned OX1R antag-1 45, CHO-K1 Ca antag 2, CHO parental Ca -3, CHO-K1 Ca PAM -3, OX1R antag-2 -2 and CHO-K1 Ca ag 0.
`O=c1c2ccccc2nc(N2CCCC2)n1-c1ccccc1` gave OX1R antag-1 9, CHO-K1 Ca antag 11, CHO parental Ca -2, CHO-K1 Ca PAM 1, OX1R antag-2 -15 and CHO-K1 Ca ag 0.
For CCNc1cc(N2CCN(C)CC2)ccc1[N+](=O)[O-] the results were OX1R antag-1 51*, CHO-K1 Ca antag -11, CHO parental Ca -12, CHO-K1 Ca PAM 13, OX1R antag-2 -15 and CHO-K1 Ca ag 1.
`O=C(N/N=C/c1c(O)n(-c2ccccc2)c(=S)[nH]c1=O)c1ccccc1` gave OX1R antag-1 17, CHO-K1 Ca antag -3, CHO parental Ca -8, CHO-K1 Ca PAM 5, OX1R antag-2 21 and CHO-K1 Ca ag 0.
Screening CCS(=O)(=O)NCc1nnc2n1-c1ccc(Cl)cc1C(c1ccccc1)=NC2 returned OX1R antag-1 14, CHO-K1 Ca antag 9, CHO parental Ca 15, CHO-K1 Ca PAM 5, OX1R antag-2 5 and CHO-K1 Ca ag 0.
Screening Cc1c(N=Nc2c(O)[nH]c(=O)[nH]c2=O)c(=O)n(-c2ccccc2)n1C returned OX1R antag-1 35, CHO-K1 Ca antag -8, CHO parental Ca -10, CHO-K1 Ca PAM 1, OX1R antag-2 4 and CHO-K1 Ca ag 1.
Screening CC(C)n1cc(C(=O)N(CC(=O)NC(C)(C)C)Cc2ccccc2)cn1 returned OX1R antag-1 23, CHO-K1 Ca antag -12, CHO parental Ca -20, CHO-K1 Ca PAM 6, OX1R antag-2 -11 and CHO-K1 Ca ag 0.
c1ccc2c(NC3=NCCS3)cccc2c1 was read as OX1R antag-1 27, CHO-K1 Ca antag 0, CHO parental Ca -31, CHO-K1 Ca PAM 3, OX1R antag-2 -40 and CHO-K1 Ca ag 0.
Cc1nn(-c2ccccc2)c(Cl)c1C1C(C#N)=C(N)Oc2c1c(=O)oc1ccccc21 (centres undefined) was read as OX1R antag-1 30, CHO-K1 Ca antag 25*, CHO parental Ca -9, CHO-K1 Ca PAM -6, OX1R antag-2 9 and CHO-K1 Ca ag 0.
CCCCCCCCn1sccc1=O was read as OX1R antag-1 10, CHO-K1 Ca antag -10, CHO parental Ca 8, CHO-K1 Ca PAM 9, OX1R antag-2 37*, CHO-K1 Ca ag 0, OX1R Fluo8 conf 36* and CHO Ca triplic 21.
`COC(=O)C1=C(c2cccc(OCc3ccccc3)c2)C[C@@H]2CC[C@H]1N2C(=O)NCc1ccccc1OC` gave OX1R antag-1 10, CHO-K1 Ca antag -19, CHO parental Ca -7, CHO-K1 Ca PAM 17, OX1R antag-2 52*, CHO-K1 Ca ag 0, OX1R Fluo8 conf -7 and CHO Ca triplic -5.
Screening Cn1cc(/C=C2\C(=O)NC(=O)N(c3ccccc3)C2=O)c2ccccc21 returned OX1R antag-1 9, CHO-K1 Ca antag -4, CHO parental Ca 0, CHO-K1 Ca PAM 6, OX1R antag-2 54*, CHO-K1 Ca ag 1, OX1R Fluo8 conf -5 and CHO Ca triplic -5.
`O=C(O)C(Cc1cnc[nH]1)NS(=O)(=O)c1ccc(Cl)cc1` (centres undefined) gave OX1R antag-1 -1, CHO-K1 Ca antag 4, CHO parental Ca 0, CHO-K1 Ca PAM -5, OX1R antag-2 35, CHO-K1 Ca ag 0, OX1R Fluo8 conf 2 and CHO Ca triplic 3.
Screening CCOc1cc2c(cc1OCC)-n1cccc1C(c1ccc(C(C)C)cc1)NC2 (centres undefined) returned OX1R antag-1 16, CHO-K1 Ca antag -4, CHO parental Ca 56*, CHO-K1 Ca PAM 15, OX1R antag-2 8 and CHO-K1 Ca ag 4.
Screening O=c1c2ccccc2nc(-c2ccccc2)n1-c1ccccc1 returned OX1R antag-1 10, CHO-K1 Ca antag -13, CHO parental Ca -11, CHO-K1 Ca PAM 17, OX1R antag-2 -12 and CHO-K1 Ca ag 1.
For COc1cccc2cc(-c3cc(=O)oc4ccc(OC(=O)N(C)C)cc34)oc12 the results were OX1R antag-1 15, CHO-K1 Ca antag -6, CHO parental Ca -17, CHO-K1 Ca PAM 0, OX1R antag-2 -16 and CHO-K1 Ca ag 1.
`O=[N+]([O-])c1ccc(O)c([N+](=O)[O-])c1` gave OX1R antag-1 69*, CHO-K1 Ca antag -2, CHO parental Ca -2, CHO-K1 Ca PAM 6, OX1R antag-2 3 and CHO-K1 Ca ag 1.
